Active and inactive are the calls of the source. The calls are words filed in the database; no cut-off is given here.

The species entered for assay [1] is Danio rerio. Put plainly: Cardioprotective activity in (cmlc2:GFP) transgenic Zebrafish assessed as prevention of doxorubicin-induced heart shape change measured after 48 hrs. Type of assay: functional, organism-based.
Assay [2] is filed under the species Danio rerio. Kind of assay: Prevention of doxorubicin-induced Zebrafish mortality assessed as survival rate at 5 uM incubated for 48 hrs by inverted fluorescence microscopy (reference value: 52%). Type of assay: functional.
Assay [3] relates to Danio rerio. Kind of assay: Cardioprotective activity in (cmlc2:GFP) transgenic Zebrafish assessed as reduction in doxorubicin-induced cardiac edema measured after 48 hrs. Type of assay: functional, organism-based.
For assay [4], the species on record is Danio rerio. Kind of assay: Cardioprotective activity against doxorubicin-induced (cmlc2:GFP) transgenic Zebrafish assessed as protection of heart function loss measured after 48 hrs. It counts as functional, organism-based. As to conditions: dose 20-60 µM. Summed up: (§1)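 Tg(cmlc2:GFP) embryos, 24 hpf, 20 per well, exposed to DOX (80 μM) with or without test compound at its optimum concentration for 48 h. At 72 hpf, heart rate, fractional shortening, stroke volume and cardiac output were derived from fluorescence imaging of atrium and ventricle. Mean ± S.D., n = 4.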

For assay [5], the species on record is Danio rerio. Kind of assay: Prevention of doxorubicin-induced Zebrafish mortality assessed as increase in survival rate incubated for 48 hrs by inverted fluorescence microscopy. As to conditions: dose 5-40 µM. It counts as functional, organism-based. In a few lines: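 Wild-type embryos, 24 hpf, 20 per well in 1 mL egg water, exposed to DOX (100 μM) with or without test compound (5, 15, 40 μM) for 48 h. Survival scored at 96 hpf by inverted fluorescence microscopy; no motion on touch, or loss of atrial and ventricular contractility, counted as dead. Mean ± S.D., n = 4.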

Assay [6] is filed under the species Danio rerio. Kind of assay: Cardioprotective activity against doxorubicin-induced (cmlc2:GFP) transgenic Zebrafish assessed as protection of heart measured after 48 hrs. Type of assay: functional, organism-based. The conditions noted are these: dose 20-60 µM. Summed up:
as §1

For assay [7], the species on record is Danio rerio. Put plainly: Cardioprotective activity in (cmlc2:GFP) transgenic Zebrafish assessed as reduction in doxorubicin-induced cardiac impairment measured after 48 hrs. It counts as functional, organism-based. Summed up: as §1
Assay [8] is filed under the species Danio rerio. Put plainly: Prevention of doxorubicin-induced Zebrafish mortality assessed as survival rate at 40 uM incubated for 48 hrs by inverted fluorescence microscopy (reference value: 52%). Type of assay: functional.
Assay [9] is filed under the species Danio rerio. Put plainly: Prevention of doxorubicin-induced Zebrafish mortality assessed as survival rate at 15 uM incubated for 48 hrs by inverted fluorescence microscopy (reference value: 52%). It counts as functional.

For the molecule `C[C@@]12CC[C@@H]3[C@@](CC[C@H]4[C@@]3(C)CCC[C@@]4(C)N)(CC1=O)C2`, the Activity entry in the assay listed under Danio rerio [1] was “Dose-Dependent Effect”; in the assay filed under Danio rerio [2], 85%; in the assay on Danio rerio [3] it was “Dose-Dependent Effect”; in the assay filed under Danio rerio [4], “Dose-Dependent Effect”; in the assay listed under Danio rerio [5], “Dose-Dependent Effect”; in the assay filed under Danio rerio [6], “Dose-Dependent Effect”. Further, the Activity entry in the assay listed under Danio rerio [7] is “Dose-Dependent Effect”.

As for `COC(=O)[C@]1(C)CCC[C@@]2(C)[C@@H]3CC[C@@]4(C)C[C@]3(CC[C@@H]21)CC4=O`, in the assay listed under Danio rerio [8], the Activity amounted to 60%.

Regarding `C=C1C(=O)[C@@]2(C)CC[C@@H]3[C@]1(CC[C@H]1[C@@]3(C)CCC[C@@]1(C)C(=O)O)C2`, the Activity is given as 26% in the assay listed under Danio rerio [8], 38% in the assay filed under Danio rerio [9] and 50% in the assay filed under Danio rerio [2].

Regarding `CC(=O)OC[C@@H]1C(=O)[C@@]2(C)CC[C@H]3[C@]4(C)CCC[C@@](C)(C(=O)O)[C@H]4CC[C@@]13C2`, the result in the assay filed under Danio rerio [8] was inactive.

On to `C[C@@H]1CC(=O)NN=C1c1ccc(NN=C(C#N)C#N)cc1` [LEVOSIMENDAN], for which the Activity in the assay listed under Danio rerio [8] is 74%; in the assay listed under Danio rerio [9], 69%; in the assay listed under Danio rerio [2], 58%; in the assay filed under Danio rerio [5], “Dose-Dependent Effect”.

In the case of `COc1ccc(C(=O)OC[C@@H]2[C@@H](O)[C@@]3(C)CC[C@H]4[C@]5(C)CCC[C@@](C)(N)[C@H]5CC[C@@]24C3)cc1`, in the assay listed under Danio rerio [8], the outcome was Active.

Take `Cc1ccc(S(=O)(=O)OC[C@@H]2[C@@H](O)[C@@]3(C)CC[C@H]4[C@]5(C)CCC[C@@](C)(C(=O)O)[C@H]5CC[C@@]24C3)cc1`: the Activity in the assay listed under Danio rerio [8], in the assay listed under Danio rerio [9] and in the assay filed under Danio rerio [2] was 60% in each case.

Consider `CC(=O)OC[C@@H]1[C@@H](O)[C@@]2(C)CC[C@H]3[C@]4(C)CCC[C@@](C)(C(=O)O)[C@H]4CC[C@@]13C2`, for which, in the assay filed under Danio rerio [8], the outcome was inactive.

With `COc1cc(C(=O)OC[C@@H]2C(=O)[C@@]3(C)CC[C@H]4[C@]5(C)CCC[C@@](C)(N)[C@H]5CC[C@@]24C3)cc(OC)c1OC`, the Activity in the assay filed under Danio rerio [8] is 87%; in the assay listed under Danio rerio [1] it was “Dose-Dependent Effect”; in the assay with Danio rerio [3] it was “Dose-Dependent Effect”; in the assay listed under Danio rerio [4] it was “Dose-Dependent Effect”; in the assay listed under Danio rerio [5] it was “Dose-Dependent Effect”; in the assay filed under Danio rerio [6], “Dose-Dependent Effect”. Further, the Activity result in the assay listed under Danio rerio [7] was “Dose-Dependent Effect”.

As for `COc1ccc(CC(=O)OC[C@@H]2[C@@H](O)[C@@]3(C)CC[C@H]4[C@]5(C)CCC[C@@](C)(C(=O)O)[C@H]5CC[C@@]24C3)cc1`, the Activity in the assay listed under Danio rerio [8] is above 70%.

Turning to `COc1cc(C(=O)OC[C@@H]2C(=O)[C@@]3(C)CC[C@H]4[C@]5(C)CCC[C@@](C)(C(=O)O)[C@H]5CC[C@@]24C3)cc(OC)c1OC`, the Activity in the assay listed under Danio rerio [8] was 68%; in the assay listed under Danio rerio [1], “Dose-Dependent Effect”; in the assay filed under Danio rerio [9] it was 68%; in the assay listed under Danio rerio [2] it was 68%; in the assay on Danio rerio [3] it was “Dose-Dependent Effect”; in the assay listed under Danio rerio [4] it was “Dose-Dependent Effect”. The Activity entry in the assay listed under Danio rerio [5], in the assay filed under Danio rerio [6] and in the assay filed under Danio rerio [7] was “Dose-Dependent Effect” each time.

As for `C[C@]12CC[C@H]3[C@]4(C)CCC[C@@](C)(C(=O)O)[C@H]4CC[C@@]3(C1)[C@H](CO)[C@H]2O`, the Activity in the assay listed under Danio rerio [8], in the assay listed under Danio rerio [9] and in the assay filed under Danio rerio [2] was 60% throughout.

With `Cc1ccc(S(=O)(=O)OC[C@@H]2C(=O)[C@@]3(C)CC[C@H]4[C@]5(C)CCC[C@@](C)(C(=O)O)[C@H]5CC[C@@]24C3)cc1`, the Activity in the assay listed under Danio rerio [8], in the assay listed under Danio rerio [9] and in the assay filed under Danio rerio [2] was 60% throughout.

Turning to `COc1cccc(C(=O)OC[C@@H]2C(=O)[C@@]3(C)CC[C@H]4[C@]5(C)CCC[C@@](C)(C(=O)O)[C@H]5CC[C@@]24C3)c1OC`, the Activity in the assay filed under Danio rerio [8] is on record as 70%.

Consider `COc1ccc(C(=O)OC[C@@H]2[C@@H](O)[C@@]3(C)CC[C@H]4[C@]5(C)CCC[C@@](C)(C(=O)O)[C@H]5CC[C@@]24C3)cc1`, for which, in the assay listed under Danio rerio [8], the Activity is above 70%.

As for `COc1ccc(C(=O)OC[C@@H]2[C@@H](O)[C@@]3(C)CC[C@H]4[C@]5(C)CCC[C@@](C)(N)[C@H]5CC[C@@]24C3)c(OC)c1OC`, the result in the assay listed under Danio rerio [8] was Active.

As to `COc1cccc(C(=O)OC[C@@H]2[C@@H](O)[C@@]3(C)CC[C@H]4[C@]5(C)CCC[C@@](C)(N)[C@H]5CC[C@@]24C3)c1OC`, the result in the assay listed under Danio rerio [8] was Active.

Regarding `COc1ccc(C(=O)OC[C@@H]2C(=O)[C@@]3(C)CC[C@H]4[C@]5(C)CCC[C@@](C)(C(=O)O)[C@H]5CC[C@@]24C3)cc1OC`, the outcome in the assay listed under Danio rerio [8] was Active. Besides, the Activity in the assay listed under Danio rerio [8] (record 2) is listed as above 70%.

Take `COc1ccc(C(=O)OC[C@@H]2C(=O)[C@@]3(C)CC[C@H]4[C@]5(C)CCC[C@@](C)(C(=O)O)[C@H]5CC[C@@]24C3)c(OC)c1OC`: the Activity is 77% in the assay filed under Danio rerio [8]; “Dose-Dependent Effect” in the assay filed under Danio rerio [1]; 77% in the assay listed under Danio rerio [9]; 77% in the assay listed under Danio rerio [2]; “Dose-Dependent Effect” in the assay on Danio rerio [3]; “Dose-Dependent Effect” in the assay listed under Danio rerio [4]. For the same molecule, the Activity result in the assay filed under Danio rerio [5], in the assay filed under Danio rerio [6] and in the assay listed under Danio rerio [7] was “Dose-Dependent Effect” each time.

`C[C@]12CC[C@H]3[C@]4(C)CCC[C@@](C)(C(=O)O)[C@H]4CC[C@@]3(C1)[C@H](COC(=O)C1CCCCC1)C2=O`: the result in the assay filed under Danio rerio [8] was inactive.

Take `C[C@]12CC[C@H]3[C@]4(C)CCC[C@@](C)(N)[C@H]4CC[C@@]3(C1)[C@H](CO)[C@H]2O`: the result in the assay listed under Danio rerio [8] was inactive.

Turning to `COc1ccc(COC(=O)[C@]2(C)CCC[C@@]3(C)[C@@H]4CC[C@@]5(C)C[C@]4(CC[C@@H]32)CC5=O)cc1`, the Activity in the assay filed under Danio rerio [9] was found to be 60%.

In the case of `C[C@@]12CC[C@@H]3[C@@](CC[C@H]4[C@@]3(C)CCC[C@@]4(C)C(=O)OCc3ccccc3)(CC1=O)C2`, in the assay filed under Danio rerio [2], the Activity came to 60%.

`C[C@]12CC[C@H]3[C@]4(C)CCC[C@@](C)(N)[C@H]4CC[C@@]3(C1)[C@H](COC(=O)c1cccnc1)[C@H]2O`: in the assay listed under Danio rerio [8], the result was Active.

For `COc1cc(C(=O)OC[C@@H]2[C@@H](O)[C@@]3(C)CC[C@H]4[C@]5(C)CCC[C@@](C)(N)[C@H]5CC[C@@]24C3)cc(OC)c1OC`, the result in the assay listed under Danio rerio [8] was Active.

For `C[C@]12CC[C@H]3[C@]4(C)CCC[C@@](C)(C(=O)O)[C@H]4CC[C@@]3(C1)[C@H](COC(=O)C1CCCCC1)[C@H]2O`, the outcome in the assay listed under Danio rerio [8] was inactive.

As to `C[C@@]12CC[C@@H]3[C@@](CC[C@H]4[C@@]3(C)CCC[C@@]4(C)C(=O)O)(CC1=O)C2` [ISOSTEVIOL], the result in the assay filed under Danio rerio [8] and in the assay filed under Danio rerio [9] was inactive. The Activity entry in the assay listed under Danio rerio [1] is “Dose-Dependent Effect”; in the assay filed under Danio rerio [2], 57%; in the assay with Danio rerio [3] it was “Dose-Dependent Effect”; in the assay listed under Danio rerio [4] it was “Dose-Dependent Effect”; in the assay filed under Danio rerio [6], “Dose-Dependent Effect”; in the assay listed under Danio rerio [7], “Dose-Dependent Effect”.

As for `COc1ccc(C(=O)OC[C@@H]2[C@@H](O)[C@@]3(C)CC[C@H]4[C@]5(C)CCC[C@@](C)(C(=O)O)[C@H]5CC[C@@]24C3)cc1OC`, in the assay filed under Danio rerio [8], the Activity is recorded as above 70%.
